# L major viab: reduces viability of Leishmania major promastigotes; resazurin fluorescence viability; hit rate 9% among 200,000; inhibition, % at 10 µM; in the data active means inhibition above about 50%;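 further: promastigotes grown with compound for 44 hours at 28 °C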
# MDM2 E3 inh: Mdm2 E3 ligase (human) inhibition. hit rate 0.11% among 210,000. AID 1230. signal enhancement, % at 5 µM. cell-based MDM2 ubiquitination luciferase reporter, 2 h; 0 = plate control, 100 = twice control, blank-subtracted. Q00987;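 active means signal enhancement of 30% or more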;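 further: luminescence tracks abundance of the self-degrading MDM2-luciferase fusion protein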
#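 System: stable MDM2–luciferase fusion reporter cells / Input: 2000 cells seeded into each well / Schedule: 4 h settle plus 2 h compound, 37 °C / Compound: single-point 5 µM / Buffer or medium: cells held in DMEM / Benchmarks: control and blank well means / Evaluation: percent signal gain over controls, blank-subtracted / Measured by: luciferase luminescence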
# S1P4 agonist: agonists of human S1P4 receptor. O95977. S1P4-expressing cell line, agonist reporter assay. activation, % at 4.98 µM. hit rate 0.35% among 220,000; in the data active means activation above about 11%
# S1P4 antag: human S1P4 receptor antagonism. O95977. S1P4-expressing cells, antagonist mode, reporter read-out. inhibition, % at 4.98 µM. hit rate 0.26% among 220,000. AID 1510; in the data active means inhibition above about 29%
# S1P3 antag: antagonists of human S1P3 receptor. Q99500. CHO S1P3 NFAT-BLA reporter, FRET fluorescence, antagonist mode. inhibition, % at 4.98 µM. hit rate 0.27% among 170,000;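 active means inhibition above the plate cutoff, the mean inhibition of test wells on that plate plus 3 SD, cut at about 28% in these data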;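 further: cells challenged with S1P at its EC80 of 0.8 µM; blue over green emission ratio from cleaved BLA substrate after 4 h stimulation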
# Target sequence (Q99500 whole entry, looked up): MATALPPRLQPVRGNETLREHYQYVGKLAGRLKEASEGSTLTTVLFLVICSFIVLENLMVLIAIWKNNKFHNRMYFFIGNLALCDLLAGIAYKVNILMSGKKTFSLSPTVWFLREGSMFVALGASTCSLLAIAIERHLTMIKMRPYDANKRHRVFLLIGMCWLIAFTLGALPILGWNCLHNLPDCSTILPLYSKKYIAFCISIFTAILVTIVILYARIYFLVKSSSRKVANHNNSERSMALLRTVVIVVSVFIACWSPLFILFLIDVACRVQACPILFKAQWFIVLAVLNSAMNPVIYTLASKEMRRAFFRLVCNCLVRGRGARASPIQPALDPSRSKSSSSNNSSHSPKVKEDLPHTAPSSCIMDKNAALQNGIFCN
# A number is an active result; - = inactive; . = not tested or not shown. The full list was thinned out, with hits kept by preference.
SMILES,L major viab,MDM2 E3 inh,S1P4 agonist,S1P4 antag,S1P3 antag
Cc1ccc(NC(=S)N(CCN(C)C)C(C)c2cccnc2)cc1 (stereo unspecified),-,-,-,-,-
c1ccc(Nc2nc(-c3ccccn3)cs2)cc1,101,-,-,-,.
CCn1c2c(c3cc(Cl)ccc31)CCCC2=O,-,-,-,-,-
COC(=O)c1c(NC(=O)Cc2cccs2)sc2c1CCC(C)C2 (stereo unspecified),-,-,-,-,-
CCOC(=O)N1CCN(CC(O)COCc2ccc(Cl)cc2)CC1 (stereo unspecified),92.8,-,-,-,.
Cc1cc(O)c(/C=N/Nc2ccc(Cl)cc2)c(=O)o1,98,-,-,-,.
O=C(NC(c1ccccc1)c1c(O)ccc2ccccc12)c1ccccc1Cl (stereo unspecified),99.7,-,-,-,.
Oc1ccccc1-n1c(-c2ccccc2)ccc1-c1ccccc1,.,.,-,-,-
COc1ccc(C(=O)Nc2nc3c(s2)CCCC3)cc1S(=O)(=O)N1CCCc2ccccc21,97,-,-,-,-
CCN1C(=O)[C@@H]2[C@H](C1=O)[C@@H]1C[C@H]3C(=O)N(CC)C(=O)[C@H]3[C@@H]3C1=C(C(=O)N1C(=O)OC(=NCC4CC4)[C@]31C)[C@@H]2C,.,-,.,.,.
COc1ccc(-c2nc(N)n(C(=O)c3ccccc3Cl)n2)cc1,-,-,-,-,-
COc1ccc(NC(C)C(=O)Nc2ccc(C(C)(C)C)cc2)cc1Cl (stereo unspecified),50,-,-,-,.
O=C(c1ccco1)N1CCN(C(=O)C(Sc2ccccc2)c2ccccc2)CC1 (stereo unspecified),59,-,-,-,-
O=C(CSc1nc2ccc(Cl)cc2[nH]1)Nc1ccc2c(c1)CCC2,-,-,-,-,-
CC1CCCN(CCC(=O)Nc2ccccc2)C1 (stereo unspecified),-,-,-,-,-
O=C1C2=C(CCCC2)C(=O)N1c1cccc(OCCBr)c1,-,-,-,-,-
CC(=O)C(N=Nc1ccccc1)(Sc1nnc(-c2ccccc2)n1-c1ccccc1)C(=O)Nc1ccccc1 (stereo unspecified),78,-,-,-,.
C=CCn1c(=NC(=O)c2ccc(S(=O)(=O)N3CCCc4ccccc43)cc2)sc2cc(S(N)(=O)=O)ccc21,100.0,-,-,-,-
O=C(COc1cccc2cccnc12)N/N=C1\SCC(=O)N1CCc1ccccc1,-,-,-,-,-
COc1ccc(OC)c(CN2CCC(CO)(CCOc3ccccc3)CC2)c1,-,-,-,-,-
COc1nc(N2CCOCC2)nc(C)c1[N+](=O)[O-],61.8,-,-,-,-
Cc1cc(=O)c2cc(C(=O)c3ccccc3)ccc2[nH]1,.,.,-,-,-
CCCOc1nc2c(c(=O)n(C)c(=O)n2C)n1Cc1cccc2ccccc12,65,-,-,-,.
CC/C(=N\NC(=O)c1ccc(-c2ccccc2)cc1)C12CC3CC(CC(C3)C1)C2,65,-,-,-,.
CSc1ncccc1C(=O)Nc1ccc(F)c(F)c1F,-,-,-,-,-
SMILES,L major viab,MDM2 E3 inh,S1P4 agonist,S1P4 antag,S1P3 antag
O=C(Cn1cncn1)N/N=C/c1ccccc1O,.,-,-,-,-
COc1ccc(-c2nnc(SC(C)C(=O)Nc3cccc(Cl)c3)o2)cc1 (stereo unspecified),-,-,-,-,-
C=CCOC(=O)C1=C(C)NC(SCC)=C(C#N)C1c1ccc(Cl)cc1 (stereo unspecified),100,-,-,-,.
Cc1ccc(NC(=S)NC2CCN(Cc3ccccc3)CC2)cc1C,94.0,-,-,-,-
Cn1cc(-c2ccccc2C(N)=O)c(=O)c2cc(Cl)ccc21,72.6,-,-,-,-
COc1ccc(-n2nnnc2SCC(=O)N2C(C)CCCC2C)c(OC)c1 (stereo unspecified),-,-,-,-,-
CN1CCN(c2ccc(Cl)cc2NC(=O)/C=C/c2ccc(F)cc2)CC1,94,-,-,-,-
CCOC(=O)c1[nH]c(C)c(CN(C(C)=O)c2ccc(OCC)cc2)c1C,-,-,-,-,-
COc1cccc(C2C(C(=O)OCc3ccccc3)=C(C)Nc3ncnn32)c1OC (stereo unspecified),91,-,-,-,-
COc1ccc(-c2noc(CSc3nc4ccccc4c(=O)n3-c3ccccc3)n2)cc1OC,-,-,-,-,-
COc1ccc2c(c1)c1nnc(SCC(=O)N3C(C)CCCC3C)nc1n2C (stereo unspecified),78.1,-,-,-,-
COc1ccc2c(CC(=O)Nc3ccc(OC)c(NS(=O)(=O)c4ccc(F)cc4)c3)coc2c1,57.5,-,-,-,81.1
CC1(C)SC(=S)N(Cc2ccc3c(c2)OCO3)C1N(O)C(=O)NC1CCCCC1 (stereo unspecified),82,-,-,-,.
COc1ccc(-c2cc(-c3ccccc3O)[nH]n2)cc1,99,-,-,-,.
Cc1cc(C)nc(SCc2ccc(C(=O)N/N=C/c3ccc(C(=O)O)cc3)cc2)n1,-,-,-,-,-
CCOc1ccccc1N1CCN(C(=O)/C=C/c2cccc([N+](=O)[O-])c2)CC1,-,-,-,-,-
COc1ccccc1NC(=S)N(Cc1ccco1)Cc1cc2ccc(C)c(C)c2[nH]c1=O,-,-,-,-,-
COc1ccccc1OCCOCCOc1ccc(C)cc1[N+](=O)[O-],55,-,-,-,-
Cc1ccccc1NC(=O)COC(=O)CNC(=O)c1sc2ccccc2c1Cl,87,-,-,-,-
COc1ccc(CN2CCN(CCCc3ccccc3)CC2)c(OC)c1,91,-,-,-,-
COc1cccc(NC(=S)N/N=C2\CC3CCC2(C)C3(C)C)c1 (stereo unspecified),89,-,-,-,-
COc1cc(S(=O)(=O)N(Cc2cccs2)CC2CCCO2)ccc1-n1cnnn1 (stereo unspecified),55,-,-,-,-
O=C(NC1CCN(Cc2ccccc2)CC1)C(NS(=O)(=O)c1cccc2nsnc12)c1ccccc1 (stereo unspecified),51.0,-,-,-,-
Cc1ccc(S(=O)(=O)Nc2ccccc2CNc2ncc(Br)cc2Br)cc1,100,-,-,-,-
COc1ccccc1NC(=S)N1CCN(Cc2ccccc2)CC1,82.6,-,-,-,-
SMILES,L major viab,MDM2 E3 inh,S1P4 agonist,S1P4 antag,S1P3 antag
CCSc1nc2ccccc2n1C(=O)/C=C/c1ccc(OC)c(OC)c1,-,65,-,-,-
CCN1CCN(c2nc3c(C)cccn3c(=O)c2/C=C(\C#N)S(=O)(=O)c2ccc(Cl)cc2)CC1,.,-,-,-,-
C=CCc1ccccc1OCC(O)CN1CCN(C(=O)OCC)CC1 (stereo unspecified),67.6,-,-,-,-
COc1ccc2c(Cl)c(C(=O)N/N=C/c3c(C)[nH]c4ccccc34)sc2c1,100.3,-,-,-,-
CCCn1c(=N)n(CC(=O)c2ccc([N+](=O)[O-])cc2)c2ccccc21,64,-,-,-,-
CC(=O)c1cccc(NC(=O)C(OC(=O)/C=C/c2ccc3c(c2)OCO3)c2ccccc2)c1 (stereo unspecified),-,.,-,-,.
Cn1nc(C(F)(F)F)cc1-c1ccc(S(N)(=O)=O)s1,.,-,-,-,-
Cc1cc(N2C(=O)C3CC=CC(C)C3C2=O)no1 (stereo unspecified),-,-,-,-,.
CC(=O)NN1C(=O)c2ccccc2NC1c1ccoc1 (stereo unspecified),-,-,-,-,-
O=C(Cc1cccs1)NCCN1CCOCC1,50.5,-,-,-,-
